Source: ChEMBL document CHEMBL1122969, “Spiro[4.5] and spiro[4.6] carboxylic acids: cyclic analogues of valproic acid. Synthesis and anticonvulsant evaluation” (J Med Chem, 1985)

Legend:
Mus musculus [1] = assay: Anticonvulsant activity against Bicucullin (3.75 mg/kg) induced tonic seizure at dose 360 mg/kg subcutaneously at pretreatment time of 15 min.; assay type: functional; settings: route subcutaneous
Method in brief: (§1)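 CF1 mice (Sprague–Dawley) were given the compound sc in 30% polyethylene glycol 400, with vehicle-injected controls. After the stated pretreatment interval, at the time of peak effect, bicuculline 3.75 mg/kg was injected sc; this dose gives clonic and tonic seizures and death in all controls. Clonic seizure = at least one 5-s clonic spasm episode. Tonic seizure = hindlimb flexion then extension. Scored as mice protected/tested plus mean ± SD onset, minutes.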

Mus musculus [2] = species on record: Mus musculus; assay: animal or person; settings: sc
Mus musculus [3] = assay: Anticonvulsant activity against Bicucullin (3.75 mg/kg) induced clonic seizure at dose 400 mg/kg subcutaneously at pretreatment time of 15 min.; assay type: functional; settings: route subcutaneous; method in brief: as §1
Mus musculus [4] = assay: Anticonvulsant activity against Bicucullin (3.75 mg/kg) induced death at dose 400 mg/kg subcutaneously at pretreatment time of 15 min.; assay type: ADME, organism-based; set-up: dose 400 mg/kg, route subcutaneous; settings: in vivo, sc
Mus musculus [5] = assay: Anticonvulsant activity against Bicucullin (3.75 mg/kg) induced clonic seizure at dose 360 mg/kg subcutaneously at pretreatment time of 15 min.; assay type: functional; settings: route subcutaneous; method in brief: as §1
Mus musculus [6] = assay: Anticonvulsant activity against picrotoxin (4.0 mg/kg) induced clonic seizures at 400 mg/kg subcutaneous dose 15 min pretreatment; assay type: functional
Mus musculus [7] = assay: Phase V qualification against antipicrotoxin activity administered subcutaneously at 3.2 mg/kg; assay type: functional; settings: sc, route subcutaneous
Mus musculus [8] = assay: Anticonvulsant activity against Bicucullin (3.75 mg/kg) induced tonic seizure at dose 400 mg/kg subcutaneously at pretreatment time of 15 min.; assay type: functional; settings: route subcutaneous; method in brief: as §1
Mus musculus [9] = assay: Anticonvulsant activity against Subcutaneous pentylenetetrazole test at dose 600 mg/kg at 4 hr; assay type: functional
Method in brief: (§2)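 Phase I mouse screen. Compound was suspended in 30% polyethylene glycol 400 and given by intraperitoneal injection at 30, 100, 300 or 600 mg/kg. Testing was at 30 min and 4 h (maximal electroshock or subcutaneous pentylenetetrazol), with rotorod toxicity scored alongside. Scored as animals protected/tested; toxicity was flagged at the 0.5 h or 4 h check.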

Mus musculus [10] = assay: Anticonvulsant activity against Bicucullin (3.75 mg/kg) induced death at dose 150 mg/kg subcutaneously at pretreatment time of 30 min.; assay type: ADME, organism-based; set-up: dose 150 mg/kg, route subcutaneous; settings: in vivo, sc
Mus musculus [11] = assay: Anticonvulsant activity against Bicucullin (3.75 mg/kg) induced tonic seizure at dose 150 mg/kg subcutaneously at pretreatment time of 30 min.; assay type: functional; settings: route subcutaneous; method in brief: as §1
Mus musculus [12] = assay: Anticonvulsant activity against Maximal electroshock seizure at dose 300 mg/kg at 4 hr; assay type: functional; method in brief: as §2
Mus musculus [13] = assay: Anticonvulsant activity against Subcutaneous pentylenetetrazole test at dose 300 mg/kg at 0.5 hr; assay type: functional; method in brief: as §2
Mus musculus [14] = assay: Anticonvulsant activity against neurologic toxicity test at dose 600 mg/kg at 4 hr; assay type: organism-based; set-up: dose 600 mg/kg; settings: in vivo
Method in brief: (§3)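 Mice got the compound as a suspension in 30% polyethylene glycol 400 by ip injection (30, 100, 300, 600 mg/kg) 30 min or 4 h before the rotorod neurological toxicity test. The value is the number of animals showing toxicity over the number tested.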

Mus musculus [15] = assay: Anticonvulsant activity against picrotoxin (4.0 mg/kg) induced clonic seizures at 180 mg/kg subcutaneous dose 15 min pretreatment; assay type: functional
Mus musculus [16] = assay: Anticonvulsant activity against Bicucullin (3.75 mg/kg) induced death at dose 150 mg/kg subcutaneously at pretreatment time of 15 min.; assay type: ADME, organism-based; set-up: dose 150 mg/kg, route subcutaneous; settings: in vivo, sc
Mus musculus [17] = assay: Anticonvulsant activity against neurologic toxicity test at dose 300 mg/kg at 0.5 hr; assay type: organism-based; set-up: dose 300 mg/kg; settings: in vivo; method in brief: as §3
Mus musculus [18] = assay: Anticonvulsant activity against neurologic toxicity test at dose 600 mg/kg at 0.5 hr; assay type: organism-based; set-up: dose 600 mg/kg; settings: in vivo; method in brief: as §3
Mus musculus [19] = assay: Anticonvulsant activity against Maximal electroshock seizure at dose 300 mg/kg at 0.5 hr; toxic; assay type: ADME, organism-based; set-up: dose 300 mg/kg; settings: in vivo; method in brief: as §2
Mus musculus [20] = assay: Anticonvulsant activity against Bicucullin (3.75 mg/kg) induced tonic seizure at dose 150 mg/kg subcutaneously at pretreatment time of 15 min.; assay type: functional; settings: route subcutaneous; method in brief: as §1
[21] = Phase II qualification against neurotoxicity administered subcutaneously was reported.; assay type: toxicity, organism-based; settings: mouse, in vivo, sc
Method in brief: (§4)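 Mice were used. scMet ED50 and rotorod TD50 came from groups of 6–12 mice dosed over a range until at least three points fell within 10–90% protection or minimal neurotoxicity. Both were read at the time of peak effect, 0.5 h. ED50, TD50 and 95% confidence intervals were obtained from a plot by the Litchfield–Wilcoxon method. PI = TD50/ED50.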

Mus musculus [22] = assay: Phase II qualification against administered subcutaneously was reported.; assay type: functional; settings: sc; method in brief: as §4
[23] = Protective index is the ratio of TD50 to that of ED50; assay type: ADME; settings: read-out: Protective index; method in brief: as §4
Mus musculus [24] = assay: Anticonvulsant activity against Bicucullin (3.75 mg/kg) induced clonic seizure at dose 150 mg/kg subcutaneously at pretreatment time of 15 min.; assay type: functional; settings: route subcutaneous; method in brief: as §1
[25] = Phase V qualification against neurotoxicity administered subcutaneously at a dose (3.2 mg/kg) was reported.; assay type: toxicity, organism-based; settings: mouse, in vivo, sc
Mus musculus [26] = assay: Anticonvulsant activity against Bicucullin (3.75 mg/kg) induced clonic seizure at dose 150 mg/kg subcutaneously at pretreatment time of 30 min.; assay type: functional; settings: route subcutaneous; method in brief: as §1
Mus musculus [27] = assay: Anticonvulsant activity against Maximal electroshock seizure at dose 600 mg/kg at 4 hr; assay type: functional; method in brief: as §2
Mus musculus [28] = assay: Anticonvulsant activity against Maximal electroshock seizure at dose 600 mg/kg at 0.5 hr; assay type: functional; method in brief: as §2
Mus musculus [29] = assay: Anticonvulsant activity against neurologic toxicity test at dose 300 mg/kg at 4 hr; assay type: organism-based; set-up: dose 300 mg/kg; settings: in vivo; method in brief: as §3
Mus musculus [30] = assay: Anticonvulsant activity against Subcutaneous pentylenetetrazole test at dose 300 mg/kg at 4 hr; assay type: functional; method in brief: as §2
Mus musculus [31] = assay: Anticonvulsant activity against Subcutaneous pentylenetetrazole test at dose 600 mg/kg at 0.5 hr; assay type: functional; method in brief: as §2
Mus musculus [32] = assay: Anticonvulsant activity against Maximal electroshock seizure at dose 300 mg/kg at 0.5 hr; assay type: functional; method in brief: as §2

CCCC(CCC)C(=O)O [VALPROIC ACID]
Average onset (Mus musculus [1]): 11 min
ED50 (Mus musculus [2]): 149 mg/kg
Average onset (Mus musculus [3]): 15 min
Average onset (Mus musculus [4]): 18 min
Average onset (Mus musculus [5]): 9 min
Average onset (Mus musculus [6]): 16 min
ED50 (Mus musculus [7]): 387 mg/kg
Average onset (Mus musculus [8]): 17 min

O=C(O)C1CCC2(CCCCCC2)C1 (centres undefined)
No. protected/tested (Mus musculus [9]): 1
Average onset (Mus musculus [10]): 14 min
Average onset (Mus musculus [11]): 13 min
No. protected/tested (Mus musculus [12]): 0
No. protected/tested (Mus musculus [13]): 1
No. toxicity/tested (Mus musculus [14]): 1
Average onset (Mus musculus [15]): 21 min
Average onset (Mus musculus [16]): 10 min
No. toxicity/tested (Mus musculus [17]): 1
No. toxicity/tested (Mus musculus [18]): 4
No. protected/tested (Mus musculus [19]): 1
Average onset (Mus musculus [20]): 10 min
TD50 [21]: 193 mg/kg
ED50 (Mus musculus [22]): 83 mg/kg
selectivity ratio [23]: 2.3
Average onset (Mus musculus [24]): 7 min
TD50 [25]: 193 mg/kg
Average onset (Mus musculus [26]): 8 min
No. protected/tested (Mus musculus [27]): 0
No. protected/tested (Mus musculus [28]): 0
ED50 (Mus musculus [7]): 167 mg/kg
No. toxicity/tested (Mus musculus [29]): 0
No. protected/tested (Mus musculus [30]): 0
No. protected/tested (Mus musculus [31]): 1

O=C([O-])C1CCC2(CCCCCC2)C1.[Na+] (centres undefined)
No. protected/tested (Mus musculus [9]): 0
No. protected/tested (Mus musculus [12]): 0
No. protected/tested (Mus musculus [13]): 0
No. toxicity/tested (Mus musculus [14]): 2
No. toxicity/tested (Mus musculus [17]): 0
No. toxicity/tested (Mus musculus [18]): 4
No. protected/tested (Mus musculus [27]): 0
No. protected/tested (Mus musculus [28]): 0
No. toxicity/tested (Mus musculus [29]): 0
No. protected/tested (Mus musculus [30]): 0
No. protected/tested (Mus musculus [31]): 1
No. protected/tested (Mus musculus [32]): 0
